# From ChEMBL document CHEMBL1152227, “Structure-activity relationships of 1,4-dihydropyridines that act as enhancers of the vanilloid receptor 1 (TRPV1)” (Bioorg Med Chem, 2008)
# The source made the active and inactive calls. The rule behind the calls is not given here.
# Tests used:
# [1] = target: T1, Transient receptor potential cation channel subfamily V member 1 (Homo sapiens, UniProt Q8NER1); experiment: Agonist-enhancing activity in epsilon-epitope tagged TRPV1 receptor expressed in mouse NIH3T3 cells assessed as capsaicin-induced 45Ca2+ influx by microplate liquid scintillation counter; format: functional, cell-based
# T1 sequence (Q8NER1 whole entry): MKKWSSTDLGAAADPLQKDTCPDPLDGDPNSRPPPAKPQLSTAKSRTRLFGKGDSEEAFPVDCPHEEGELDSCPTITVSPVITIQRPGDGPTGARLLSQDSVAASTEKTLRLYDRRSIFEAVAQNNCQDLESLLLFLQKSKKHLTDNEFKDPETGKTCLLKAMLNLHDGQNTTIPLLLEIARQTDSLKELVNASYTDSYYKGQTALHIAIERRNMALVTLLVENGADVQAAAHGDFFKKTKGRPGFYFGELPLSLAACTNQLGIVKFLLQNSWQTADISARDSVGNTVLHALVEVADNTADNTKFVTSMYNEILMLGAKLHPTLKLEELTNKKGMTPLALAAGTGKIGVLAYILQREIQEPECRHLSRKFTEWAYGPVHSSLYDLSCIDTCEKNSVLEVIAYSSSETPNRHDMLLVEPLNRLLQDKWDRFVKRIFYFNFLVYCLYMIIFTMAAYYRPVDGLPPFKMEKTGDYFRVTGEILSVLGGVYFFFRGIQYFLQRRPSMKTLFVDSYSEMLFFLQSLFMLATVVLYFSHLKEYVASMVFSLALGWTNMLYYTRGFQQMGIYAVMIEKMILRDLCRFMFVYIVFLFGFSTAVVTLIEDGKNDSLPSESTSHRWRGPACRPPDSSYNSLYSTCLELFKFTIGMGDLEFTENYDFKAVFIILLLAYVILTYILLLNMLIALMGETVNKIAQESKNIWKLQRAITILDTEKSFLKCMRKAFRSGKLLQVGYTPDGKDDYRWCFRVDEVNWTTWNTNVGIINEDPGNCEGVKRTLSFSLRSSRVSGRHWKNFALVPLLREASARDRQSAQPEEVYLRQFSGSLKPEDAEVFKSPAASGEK
# In short: (§1)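 Stable ε-tagged TRPV1 NIH3T3 cells. Uptake with capsaicin 2 µM, 10 min at 20°C, 0.5 µCi/well 45Ca2+ in Tris-HBSS pH 7.5. Compound up to 100 µM, 2% DMSO, from 5 mM stocks, duplicate wells per concentration. Data normalized to capsaicin-only wells (100%). Variable-slope fit gave EC50 and ΔEmax; compounds too weak to fit were given ΔEmax at the top concentration.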
# [2] = target: T1, Transient receptor potential cation channel subfamily V member 1; experiment: Agonist-enhancing activity in epsilon-epitope tagged TRPV1 receptor expressed in mouse NIH3T3 cells assessed as capsaicin-induced 45Ca2+ influx at 100 uM by microplate liquid scintillation counter relative to capsaicin alone; format: functional, cell-based; in short: as §1
# [3] = target: Transient receptor potential cation channel subfamily V member 1 (Rattus norvegicus) (UniProt O35433); experiment: Agonist-enhancing activity at TRPV1 receptor in E15 rat primary dorsal root ganglion cells assessed as capsaicin-induced 45Ca2+ influx by microplate liquid scintillation counter relative to capsaicin alone; format: functional, tissue-based
# Transient receptor potential cation channel subfamily V member 1 (Rattus norvegicus), sequence (O35433 whole entry, the tested form may be a part): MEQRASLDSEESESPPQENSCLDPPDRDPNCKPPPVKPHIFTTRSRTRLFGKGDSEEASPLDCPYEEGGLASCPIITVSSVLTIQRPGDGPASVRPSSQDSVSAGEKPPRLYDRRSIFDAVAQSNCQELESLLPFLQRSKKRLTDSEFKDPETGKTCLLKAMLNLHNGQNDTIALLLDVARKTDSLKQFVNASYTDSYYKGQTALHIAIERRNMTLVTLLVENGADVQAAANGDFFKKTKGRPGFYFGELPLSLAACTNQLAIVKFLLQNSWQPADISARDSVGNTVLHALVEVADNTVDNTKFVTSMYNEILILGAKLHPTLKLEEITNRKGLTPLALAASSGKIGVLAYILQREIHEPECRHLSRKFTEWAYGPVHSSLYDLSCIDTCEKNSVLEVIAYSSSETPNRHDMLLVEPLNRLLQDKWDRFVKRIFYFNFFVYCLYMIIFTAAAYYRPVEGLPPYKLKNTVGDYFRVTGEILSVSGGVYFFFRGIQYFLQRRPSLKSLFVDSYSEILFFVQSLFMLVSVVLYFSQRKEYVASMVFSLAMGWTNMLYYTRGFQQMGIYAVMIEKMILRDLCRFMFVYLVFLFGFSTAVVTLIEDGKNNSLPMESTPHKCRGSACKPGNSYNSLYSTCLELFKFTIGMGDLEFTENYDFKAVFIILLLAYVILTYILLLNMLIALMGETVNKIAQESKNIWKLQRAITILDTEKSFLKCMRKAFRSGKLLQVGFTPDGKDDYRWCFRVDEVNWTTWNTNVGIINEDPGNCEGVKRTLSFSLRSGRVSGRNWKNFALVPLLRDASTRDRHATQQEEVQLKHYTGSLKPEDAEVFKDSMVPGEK
# In short: (§2)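 E15 rat DRG cultures grown 5–6 days at 35°C. Uptake with capsaicin ~0.5 µM, 10 min at 20°C, 0.5 µCi/well 45Ca2+ in Tris-HBSS pH 7.5. Compound up to 50 µM, 0.2% DMSO, from 25 mM stocks. Counts normalized to in-plate capsaicin-only wells (100%, 4 wells). Variable-slope sigmoid fit gave EC50, Hill slope and ΔEmax.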
# [4] = target: T1, Transient receptor potential cation channel subfamily V member 1; experiment: Agonist activity at epsilon-epitope tagged TRPV1 receptor expressed in mouse NIH3T3 cells assessed as effect on 45Ca2+ influx by microplate liquid scintillation counter; format: functional, cell-based
# In short: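 NIH3T3 cells stably expressing ε-tagged TRPV1 were seeded the day before and grown at 35°C. Test compound given without capsaicin, top concentration 100 µM, 2% DMSO. 45Ca2+ uptake run 10 min at 20°C in Tris-HBSS (pH 7.5) with ascorbate, 10 µM Ca2+ and 0.8 mM Mg2+. Cells were washed, lysed in RIPA and counted by scintillation.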
# [5] = target: Transient receptor potential cation channel subfamily V member 1 (Rattus norvegicus) (UniProt O35433); experiment: Agonist activity at TRPV1 receptor in E15 rat primary dorsal root ganglion cells assessed as effect on 45Ca2+ influx by microplate liquid scintillation counter; format: functional, tissue-based
# In short: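 DRGs from E15 rat embryos, enzymatically dissociated, grown 5–6 days at 35°C. Test compound given without capsaicin. 45Ca2+ uptake run 10 min at 20°C in Tris-buffered (pH 7.5) HBSS with 1 mM ascorbate, 10 µM CaCl2 and 0.8 mM MgCl2, with 0.5 µCi/well tracer. Cells were washed, lysed in RIPA and counted by scintillation.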
# [6] = target: T2, Adenosine receptor A3 (Rattus norvegicus) (UniProt P28647); experiment: Binding affinity to rat adenosine A3 receptor
# T2 sequence (whole entry): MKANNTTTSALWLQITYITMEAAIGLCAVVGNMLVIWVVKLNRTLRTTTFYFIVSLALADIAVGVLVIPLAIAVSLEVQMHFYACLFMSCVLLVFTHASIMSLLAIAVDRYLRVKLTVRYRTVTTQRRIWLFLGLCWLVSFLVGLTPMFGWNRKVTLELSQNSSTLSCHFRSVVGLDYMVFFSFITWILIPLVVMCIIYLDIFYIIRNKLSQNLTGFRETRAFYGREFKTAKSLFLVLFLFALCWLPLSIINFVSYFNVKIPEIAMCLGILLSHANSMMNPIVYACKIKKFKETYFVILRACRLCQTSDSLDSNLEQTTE
# Adenosine receptor A3 = target: T3, Adenosine receptor A3 (Homo sapiens, UniProt P0DMS8); experiment: Binding affinity to human adenosine A3 receptor
# T3 sequence (P0DMS8 whole entry): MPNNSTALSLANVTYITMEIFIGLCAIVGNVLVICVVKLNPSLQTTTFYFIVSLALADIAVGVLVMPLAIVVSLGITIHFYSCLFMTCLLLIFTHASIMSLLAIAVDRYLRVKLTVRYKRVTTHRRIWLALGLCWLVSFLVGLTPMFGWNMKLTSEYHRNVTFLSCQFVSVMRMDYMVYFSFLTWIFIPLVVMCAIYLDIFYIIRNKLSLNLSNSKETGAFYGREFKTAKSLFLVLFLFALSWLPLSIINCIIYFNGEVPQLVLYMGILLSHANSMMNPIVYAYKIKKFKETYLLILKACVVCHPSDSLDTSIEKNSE
# [7] = target: Transient receptor potential cation channel subfamily V member 1 (Rattus norvegicus) (UniProt O35433); experiment: Agonist-enhancing activity at TRPV1 receptor in E15 rat primary dorsal root ganglion cells assessed as increase in intracellular calcium levels at 10 uM by Fura-4F AM based fluorimetric method relative to capsaicin alone; format: functional, tissue-based
# In short: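 E15 rat DRG neurons on poly-ornithine/laminin coverslips, cultured 4–6 days. Loaded with 2.5 µM Fura-4F AM for 20 min at room temperature and perfused at 0.5 mL/min in pH 7.4 HEPES saline with ascorbate. Exposed 30 s to 200 nM capsaicin ± 10 µM compound, DMSO 0.04% in controls. 340/380 ratio read at 0.5 Hz and normalized to the 2-min baseline. Peak taken as the mean of 10 points, 3 coverslips per condition.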
# [8] = target: Transient receptor potential cation channel subfamily V member 1 (Rattus norvegicus) (UniProt O35433); experiment: Agonist-enhancing activity at TRPV1 receptor in E15 rat primary dorsal root ganglion cells assessed as capsaicin-induced 45Ca2+ influx by microplate liquid scintillation counter; format: functional, tissue-based; in short: as §2
EC50 [1] [µM],Emax [2] [%],Emax [3] [%],Activity [4],Activity [5],Activity [6],Ki (Adenosine receptor A3) [µM],Activity [7] [%],Activity [1],Activity [8],Compound
29.2,372,175,inactive,inactive,–,–,–,–,–,CCOC(=O)C1=C(C)NC(c2ccc(F)cc2)=C(C(=O)OCC)C1CC (racemic)
28.1,435,–,inactive,inactive,inactive,–,–,–,–,CCOC(=O)C1=C(c2ccccc2)N=C(C)/C(=C(/O)SCC)C1CC (stereo unspecified)
–,148,–,inactive,inactive,inactive,2.09,–,–,–,CCCC1=NC(c2ccccc2)=C(C(=O)OCC)C(CC)/C1=C(\O)SCC (stereo unspecified)
–,257,–,inactive,inactive,inactive,–,–,–,–,CCOC(=O)C1=C(c2ccccc2)N=C(CC)/C(=C(/O)SCC)C1CC (stereo unspecified)
21.3,626,–,inactive,inactive,inactive,4.58,13,–,–,CCOC(=O)C1=C(c2ccccc2)N=C(C)/C(=C(/O)SCCOC)C1CC (stereo unspecified)
–,194,–,inactive,inactive,–,–,–,–,–,CCOC(=O)C1=C(c2cccc(Cl)c2)NC(C)=C(C(=O)SCCc2ccccc2)C1CC (racemic)
–,116,–,inactive,inactive,–,–,–,–,–,CCOC(=O)C1=C(c2ccc3ccccc3c2)NC(C)=C(C(=O)SCC)C1CC (racemic)
–,117,–,inactive,inactive,–,–,–,–,–,CCOC(=O)C1=C(c2ccccc2F)NC(C)=C(C(=O)SCCc2ccccc2)C1CC (racemic)
–,383,–,inactive,inactive,inactive,–,–,–,–,CCOC(=O)C1=C(c2ccccc2)N=C(C)/C(=C(/O)OCC)C1CC (stereo unspecified)
–,–,–,–,–,–,–,–,inactive,inactive,COC(=O)C1=C(C)NC(C)=C(C(=O)OCCN(C)Cc2ccccc2)C1c1cccc([N+](=O)[O-])c1 (stereo unspecified)
–,114,–,inactive,inactive,inactive,15.3,–,–,–,CCOC(=O)C1=C(c2ccccc2)N=C(C)/C(=C(/O)OCC)C1C(OC)OC (stereo unspecified)
–,–,–,–,–,–,–,–,inactive,inactive,CO/C(O)=C1\C(C)=NC(C)=C([N+](=O)[O-])[C@H]1c1ccccc1C(F)(F)F
–,101,117,inactive,inactive,–,–,–,–,–,CCOC(=O)C1=C(c2ccc([N+](=O)[O-])cc2)NC(C)=C(C(=O)SCCc2ccccc2)C1CC (racemic)
22.4,364,318,inactive,inactive,inactive,–,–,–,–,CCCC1C(C(=O)OCC)=C(c2ccccc2)N=C(C)/C1=C(/O)SCC (stereo unspecified)
51.6,232,148,inactive,inactive,–,–,–,–,–,CCOC(=O)C1=C(c2ccc(F)cc2)NC(C)=C(C(=O)SCCc2ccccc2)C1CC (racemic)
–,124,–,inactive,inactive,–,–,–,–,–,CCOC(=O)C1=C(c2ccccc2F)NC(C)=C(C(=O)SC(C)C)C1CC (racemic)
–,129,–,inactive,inactive,–,–,–,–,–,CCOC(=O)C1=C(c2ccc(C#N)cc2)NC(C)=C(C(=O)SCC)C1CC (racemic)
–,198,–,inactive,inactive,–,–,–,–,–,CCOC(=O)C1=C(c2ccccc2F)NC(C)=C(C(=O)SCC)C1CC (racemic)
26.7,403,206,inactive,inactive,–,–,–,–,–,CCOC(=O)C1=C(C)NC(c2cccc(F)c2)=C(C(=O)OCC)C1CC (racemic)
–,175,–,inactive,inactive,–,–,–,–,–,CCOC(=O)C1=C(c2ccc(F)cc2)NC(C)=C(C(=O)SCC)C1C1CC1 (racemic)
–,87,–,inactive,inactive,–,–,–,–,–,CCOC(=O)C1=C(C2CCCCC2)NC(C)=C(C(=O)SCC)C1CC (racemic)
27.6,360,231,inactive,inactive,–,–,–,–,–,CCCC1C(C(=O)SCCc2ccccc2)=C(C)NC(c2ccccc2)=C1C(=O)OCC (racemic)
28.4,409,–,inactive,inactive,–,–,–,–,–,CCOC(=O)C1=C(c2ccc(F)cc2)NC(C)=C(C(=O)SCC)C1CC (racemic)
–,177,–,inactive,inactive,–,–,–,–,–,CCCC1C(C(=O)SCC)=C(C)NC(c2cccc(Cl)c2)=C1C(=O)OCC (racemic)
–,98,–,inactive,inactive,–,–,–,–,–,CCOC(=O)C1=C(c2ccc([N+](=O)[O-])cc2)NC(C)=C(C(=O)SCc2ccccc2)C1CC (racemic)
21.8,446,198,inactive,inactive,–,–,–,–,–,CCOC(=O)C1=C(c2cccc(F)c2)NC(C)=C(C(=O)SCC)C1CC (racemic)
–,123,–,inactive,inactive,–,–,–,–,–,CCOC(=O)C1=C(c2ccccc2F)NC(C)=C(C(=O)SCc2ccccc2)C1CC (racemic)
17.1,347,259,inactive,inactive,–,–,–,–,–,CCOC(=O)C1=C(C)NC(c2cccc(Cl)c2)=C(C(=O)OCC)C1CC (racemic)
